Data from ChEMBL document CHEMBL1909554, “Total synthesis and bioactivity of the marine alkaloid pityriacitrin and some of its derivatives” (Eur J Med Chem, 2011).
Active and inactive are the calls of the source. The calls are words filed in the database; no cut-off is given here.

Tests used:
[1] = tested on: MCF7; test: Cytotoxicity against human MCF7 cells […] by MTT assay; assay type: functional, cell-based
Summary of the method: (§1)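 MTT metabolic assay. Cells were exposed to compound continuously starting 18 h after setup, and survival was read at 96 h. IC50 is the concentration giving 50% growth inhibition relative to untreated cells. Values are means of three independent determinations.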

[2] = Cytotoxicity against human MDA231 cells […] by MTT assay; assay type: functional, cell-based; conditions: MDA-MB-231; summary of the method: as §1
[3] = tested on: PC-3; test: Cytotoxicity against human PC3 cells after 18 hrs by MTT assay; assay type: functional, cell-based; conditions: PC-3, 96 h, in the assay text read “after 96 hrs” for “after 18 hrs”; summary of the method: as §1
[4] = tested on: MDA-MB-231; test: Induction of apoptosis in human MDA231 cells at 20 uM by annexin-V/7-AAD staining-based fluorescence assay; assay type: functional
Summary of the method: (§2)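 MDA-231 breast carcinoma cells were exposed to test compounds at 10, 20 or 50 µM, or to paclitaxel as reference at 10 or 50 nM. Results are expressed as percent apoptotic cells.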

[5] = tested on: MDA-MB-231; test: Induction of necrosis in human MDA231 cells at 50 uM by annexin-V/7-AAD staining-based fluorescence assay; assay type: functional, cell-based
[6] = tested on: MDA-MB-231; test: Induction of apoptosis in human MDA231 cells by annexin-V/7-AAD staining-based fluorescence assay; assay type: functional, cell-based
[7] = tested on: MDA-MB-231; test: Induction of apoptosis in human MDA231 cells at 50 uM by annexin-V/7-AAD staining-based fluorescence assay; assay type: functional; summary of the method: as §2
[8] = target: Aurora kinase B (Homo sapiens) (UniProt Q96GD4); test: Inhibition of human recombinant Aurora B at 10 uM after 4 hrs by Kinase-Glo luminescent assay
Summary of the method: (§3)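 Full-length human recombinant kinases were incubated in kinase buffer containing ATP and poly(Glu:Tyr) substrate, with or without compound at 10 µM final, for 4 h at room temperature. Remaining ATP was quantified by Kinase-Glo luminescence.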

[9] = target: Epidermal growth factor receptor (Homo sapiens) (UniProt P00533); test: Inhibition of human recombinant EGFR at 10 uM after 4 hrs by Kinase-Glo luminescent assay; summary of the method: as §3
[10] = target: Dual specificity mitogen-activated protein kinase kinase 1 (Homo sapiens) (UniProt Q02750); test: Inhibition of human recombinant MEK1 at 10 uM after 4 hrs by Kinase-Glo luminescent assay; summary of the method: as §3
[11] = target: Focal adhesion kinase 1 (Homo sapiens) (UniProt Q05397); test: Inhibition of human recombinant FAK at 10 uM after 4 hrs by Kinase-Glo luminescent assay; summary of the method: as §3
[12] = target: Proto-oncogene tyrosine-protein kinase Src (Homo sapiens) (UniProt P12931); test: Inhibition of human recombinant Src at 10 uM after 4 hrs by Kinase-Glo luminescent assay; summary of the method: as §3
[13] = tested on: MDA-MB-231; test: Induction of apoptosis in human MDA231 cells at 10 nM by annexin-V/7-AAD staining-based fluorescence assay; assay type: functional; summary of the method: as §2
[14] = tested on: MDA-MB-231; test: Induction of apoptosis in human MDA231 cells at 50 nM by annexin-V/7-AAD staining-based fluorescence assay; assay type: functional; summary of the method: as §2

Aurora kinase B (Homo sapiens), sequence (Q96GD4 whole entry): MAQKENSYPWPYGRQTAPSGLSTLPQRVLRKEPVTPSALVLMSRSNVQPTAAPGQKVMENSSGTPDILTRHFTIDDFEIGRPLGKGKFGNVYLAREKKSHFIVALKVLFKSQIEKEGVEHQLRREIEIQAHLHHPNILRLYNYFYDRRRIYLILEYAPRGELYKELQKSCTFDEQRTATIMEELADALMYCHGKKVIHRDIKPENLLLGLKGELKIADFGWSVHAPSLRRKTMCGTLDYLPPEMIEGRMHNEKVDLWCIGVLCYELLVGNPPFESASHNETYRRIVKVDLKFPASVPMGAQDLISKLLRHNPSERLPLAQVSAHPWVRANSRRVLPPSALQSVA
Proto-oncogene tyrosine-protein kinase Src (Homo sapiens), sequence (P12931 2-536 limits assumed): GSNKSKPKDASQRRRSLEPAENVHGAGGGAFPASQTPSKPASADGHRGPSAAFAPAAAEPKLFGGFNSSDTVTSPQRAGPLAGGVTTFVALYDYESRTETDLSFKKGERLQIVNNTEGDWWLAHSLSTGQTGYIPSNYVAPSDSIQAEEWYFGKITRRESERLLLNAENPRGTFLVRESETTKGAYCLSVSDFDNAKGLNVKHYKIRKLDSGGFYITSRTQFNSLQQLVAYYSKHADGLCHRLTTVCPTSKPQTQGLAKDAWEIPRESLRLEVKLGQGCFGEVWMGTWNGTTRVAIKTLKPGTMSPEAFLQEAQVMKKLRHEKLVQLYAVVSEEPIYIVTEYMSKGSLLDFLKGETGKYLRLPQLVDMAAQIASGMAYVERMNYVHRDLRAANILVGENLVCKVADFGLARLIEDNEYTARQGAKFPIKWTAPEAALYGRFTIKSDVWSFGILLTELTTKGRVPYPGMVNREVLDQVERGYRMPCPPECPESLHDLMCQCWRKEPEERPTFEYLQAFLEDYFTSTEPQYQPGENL
Focal adhesion kinase 1 (Homo sapiens), sequence (Q05397 2-1052 limits assumed): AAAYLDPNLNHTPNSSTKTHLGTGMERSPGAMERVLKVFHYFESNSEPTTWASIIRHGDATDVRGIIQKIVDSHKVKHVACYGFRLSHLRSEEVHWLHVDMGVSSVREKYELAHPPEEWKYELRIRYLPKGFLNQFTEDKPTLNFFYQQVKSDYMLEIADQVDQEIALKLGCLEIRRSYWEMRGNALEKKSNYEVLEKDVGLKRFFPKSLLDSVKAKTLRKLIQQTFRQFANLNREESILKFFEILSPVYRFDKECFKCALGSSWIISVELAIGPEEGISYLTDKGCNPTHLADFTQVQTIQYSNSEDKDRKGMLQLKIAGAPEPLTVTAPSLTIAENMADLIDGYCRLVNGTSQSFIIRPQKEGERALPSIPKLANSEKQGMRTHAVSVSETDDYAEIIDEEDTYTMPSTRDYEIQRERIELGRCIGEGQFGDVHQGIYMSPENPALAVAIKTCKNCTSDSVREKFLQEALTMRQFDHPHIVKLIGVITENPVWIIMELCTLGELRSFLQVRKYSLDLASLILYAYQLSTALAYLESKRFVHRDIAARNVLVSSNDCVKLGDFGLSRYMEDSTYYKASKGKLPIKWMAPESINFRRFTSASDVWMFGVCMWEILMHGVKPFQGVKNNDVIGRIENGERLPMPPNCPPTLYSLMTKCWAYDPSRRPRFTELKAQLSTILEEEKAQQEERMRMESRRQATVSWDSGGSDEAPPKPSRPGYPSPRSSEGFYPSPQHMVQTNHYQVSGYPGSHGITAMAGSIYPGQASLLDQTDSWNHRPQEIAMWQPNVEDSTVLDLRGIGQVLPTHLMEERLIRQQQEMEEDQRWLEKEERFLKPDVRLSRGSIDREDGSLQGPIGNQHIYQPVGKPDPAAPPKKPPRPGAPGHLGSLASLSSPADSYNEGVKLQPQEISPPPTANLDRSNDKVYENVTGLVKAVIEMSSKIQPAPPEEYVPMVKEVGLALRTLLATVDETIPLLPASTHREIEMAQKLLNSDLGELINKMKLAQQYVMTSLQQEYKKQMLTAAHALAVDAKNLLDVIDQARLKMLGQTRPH
Epidermal growth factor receptor (Homo sapiens), sequence (P00533 whole entry): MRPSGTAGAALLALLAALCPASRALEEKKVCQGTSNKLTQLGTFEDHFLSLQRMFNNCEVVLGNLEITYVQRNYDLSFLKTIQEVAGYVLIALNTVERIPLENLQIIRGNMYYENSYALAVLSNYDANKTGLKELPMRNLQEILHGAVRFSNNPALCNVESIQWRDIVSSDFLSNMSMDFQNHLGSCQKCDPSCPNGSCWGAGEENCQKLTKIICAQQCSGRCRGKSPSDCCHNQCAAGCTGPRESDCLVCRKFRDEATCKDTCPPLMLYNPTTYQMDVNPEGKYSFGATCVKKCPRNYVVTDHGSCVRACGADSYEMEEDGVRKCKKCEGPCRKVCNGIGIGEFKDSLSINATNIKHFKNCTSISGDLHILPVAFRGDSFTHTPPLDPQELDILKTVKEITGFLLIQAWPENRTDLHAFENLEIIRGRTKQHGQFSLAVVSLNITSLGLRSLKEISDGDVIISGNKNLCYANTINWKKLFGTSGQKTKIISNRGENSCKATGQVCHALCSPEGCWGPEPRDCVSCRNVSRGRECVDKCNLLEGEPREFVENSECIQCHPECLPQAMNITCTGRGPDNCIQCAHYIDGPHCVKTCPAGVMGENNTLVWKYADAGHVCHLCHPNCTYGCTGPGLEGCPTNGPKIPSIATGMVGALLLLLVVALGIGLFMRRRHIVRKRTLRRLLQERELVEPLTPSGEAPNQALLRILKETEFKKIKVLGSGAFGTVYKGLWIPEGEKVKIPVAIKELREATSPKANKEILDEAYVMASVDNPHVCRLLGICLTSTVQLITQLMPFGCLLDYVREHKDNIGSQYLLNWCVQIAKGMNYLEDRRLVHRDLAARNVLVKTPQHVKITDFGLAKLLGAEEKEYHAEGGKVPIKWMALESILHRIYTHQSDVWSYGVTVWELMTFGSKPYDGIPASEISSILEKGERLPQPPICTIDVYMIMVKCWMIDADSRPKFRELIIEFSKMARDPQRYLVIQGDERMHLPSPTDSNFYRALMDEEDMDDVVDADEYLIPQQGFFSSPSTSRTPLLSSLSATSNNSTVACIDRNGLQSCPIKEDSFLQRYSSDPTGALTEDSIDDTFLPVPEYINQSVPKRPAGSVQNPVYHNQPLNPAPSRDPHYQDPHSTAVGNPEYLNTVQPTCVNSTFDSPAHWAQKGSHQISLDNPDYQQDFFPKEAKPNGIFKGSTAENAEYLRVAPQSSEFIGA
Dual specificity mitogen-activated protein kinase kinase 1 (Homo sapiens), sequence (Q02750 whole entry): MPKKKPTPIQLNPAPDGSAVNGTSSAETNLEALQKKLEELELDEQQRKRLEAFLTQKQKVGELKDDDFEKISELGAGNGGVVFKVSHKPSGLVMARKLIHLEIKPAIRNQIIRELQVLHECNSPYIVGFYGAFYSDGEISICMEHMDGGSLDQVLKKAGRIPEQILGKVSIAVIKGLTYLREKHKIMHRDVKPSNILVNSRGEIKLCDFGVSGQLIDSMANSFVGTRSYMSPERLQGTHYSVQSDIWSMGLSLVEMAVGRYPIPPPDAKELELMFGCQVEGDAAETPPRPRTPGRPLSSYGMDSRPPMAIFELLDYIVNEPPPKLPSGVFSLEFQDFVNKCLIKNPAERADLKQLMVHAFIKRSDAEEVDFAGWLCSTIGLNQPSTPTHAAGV

| Compound | IC50 [1] | IC50 [2] | IC50 [3] | further results |
| --- | --- | --- | --- | --- |
| O=C(O)c1cc2c([nH]c3ccccc32)c(C(=O)c2c[nH]c3ccccc23)n1 | 23.4 µM | 24.8 µM | 16.9 µM | Activity [4]: 4.89%; Activity [5]: Active; Activity [6]: Dose-dependent effect; Activity [7]: 17.68% |
| O=C(c1c[nH]c2ccc(Br)cc12)c1nccc2c1[nH]c1ccc(O)cc12 | > 100 µM | > 100 µM | > 100 µM |  |
| O=C(c1c[nH]c2ccccc12)c1nccc2c1[nH]c1ccc(O)cc12 | 12.9 µM | 6.35 µM | 16.4 µM | Activity [4]: 11.16%; inhibition [8]: 10%; inhibition [9]: 9%; inhibition [10]: 11%; inhibition [11]: 11%; inhibition [12]: 8%; Activity [5]: Active; Activity [6]: Dose-dependent effect; Activity [7]: 41% |
| O=C(c1c[nH]c2ccc([N+](=O)[O-])cc12)c1nccc2c1[nH]c1ccc(O)cc12 | > 100 µM | > 100 µM | > 100 µM |  |
| NCCCNC(=O)c1cc2c([nH]c3ccccc32)c(C(=O)c2c[nH]c3ccccc23)n1 |  | 2.48 µM |  |  |
| CN(C)CCNC(=O)c1cc2c([nH]c3ccccc32)c(C(=O)c2c[nH]c3ccccc23)n1 |  | 3.56 µM |  |  |
| CNCCNC(=O)c1cc2c([nH]c3ccccc32)c(C(=O)c2c[nH]c3ccccc23)n1 |  | 3.98 µM |  |  |
| CN(C)CCCNC(=O)c1cc2c([nH]c3ccc(O)cc32)c(C(=O)c2c[nH]c3ccccc23)n1 |  | 2.51 µM |  |  |
| NCCCCNC(=O)c1cc2c([nH]c3ccccc32)c(C(=O)c2c[nH]c3ccccc23)n1 |  | 3.04 µM |  |  |
| CN(C)CCCNC(=O)c1cc2c([nH]c3ccccc32)c(C(=O)c2c[nH]c3ccccc23)n1 |  | 6.02 µM |  |  |
| COC(=O)c1cc2c([nH]c3ccccc32)c(C(=O)c2c[nH]c3ccccc23)n1 |  | 12.6 µM |  |  |
| O=C(c1c[nH]c2ccc(Br)cc12)c1nccc2c1[nH]c1ccccc12 | 60.9 µM | > 100 µM | > 100 µM |  |
| COC(=O)c1cc2c([nH]c3ccc(O)cc32)c(C(=O)c2c[nH]c3ccccc23)n1 |  | 3.16 µM |  |  |
| CN(C)CCNC(=O)c1cc2c([nH]c3ccc(O)cc32)c(C(=O)c2c[nH]c3ccccc23)n1 |  | 1.33 µM |  |  |
| O=C(c1c[nH]c2ccccc12)c1nccc2c1[nH]c1ccccc12 | > 100 µM | > 100 µM | 55.1 µM |  |
| COc1ccc2[nH]cc(C(=O)c3nccc4c3[nH]c3ccc(O)cc34)c2c1 | > 100 µM | 44.5 µM | > 100 µM |  |
| O=C(O)c1cc2c([nH]c3ccc(O)cc32)c(C(=O)c2c[nH]c3ccccc23)n1 | 79 µM | 42 µM | 57.9 µM |  |
| O=C(c1c[nH]c2ccc([N+](=O)[O-])cc12)c1nccc2c1[nH]c1ccccc12 | > 100 µM | > 100 µM | 38.8 µM |  |
| COc1ccc2[nH]cc(C(=O)c3nc(C(=O)O)cc4c3[nH]c3ccccc34)c2c1 | 3.4 µM | 12.1 µM | 32.3 µM |  |
| COc1ccc2[nH]cc(C(=O)c3nccc4c3[nH]c3ccccc34)c2c1 | 6.94 µM | 18.8 µM | 49.9 µM |  |
| NCCNC(=O)c1cc2c([nH]c3ccc(O)cc32)c(C(=O)c2c[nH]c3ccccc23)n1 |  | 15.8 µM |  |  |
| CNCCNC(=O)c1cc2c([nH]c3ccc(O)cc32)c(C(=O)c2c[nH]c3ccccc23)n1 |  | 4.36 µM |  |  |
| NCCCCNC(=O)c1cc2c([nH]c3ccc(O)cc32)c(C(=O)c2c[nH]c3ccccc23)n1 |  | 8.7 µM |  |  |
| CC(=O)O[C@H]1C(=O)[C@@]2(C)[C@H]([C@H](OC(=O)c3ccccc3)[C@]3(O)C[C@H](OC(=O)[C@H](O)[C@@H](NC(=O)c4ccccc4)c4ccccc4)C(C)=C1C3(C)C)[C@]1(OC(C)=O)CO[C@@H]1C[C@@H]2O [PACLITAXEL] |  |  |  | Activity [13]: 11.93%; Activity [14]: 17.23% |
| NCCNC(=O)c1cc2c([nH]c3ccccc32)c(C(=O)c2c[nH]c3ccccc23)n1 |  | 12.6 µM |  |  |
